≈ marks a conversion by molar mass, not a printed value. Calls of active or inactive are those of the source. The rule behind the calls is not given here.
Key:
[1] = Anti-inflammatory activity at 50 ug/ml using bovine serum albumin and egg albumin proteins incubated at 37 degC for 20 mins and then heated to 95 degC for 20 mins by UV-visible Spectrophotometry based protein denaturation method; assay type: functional
Outline: (§1)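 Albumin (bovine serum or egg) at 1% in 50 mM sodium phosphate buffer pH 6.4. Mixture is 0.1 ml test sample (1 mg/ml) plus 0.2 ml albumin, made to 5 ml with buffer. Held 37 °C for 20 min, then 95 °C for 20 min. Cooled to room temperature, turbidity read at 660 nm. % inhibition = (Abs control − Abs sample)/Abs control × 100. Triplicate, averaged.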

[2] = system: Mus musculus; experiment: Anti-inflammatory activity in Balb/c mouse assessed as reduction in LPS-induced serum IL6 production at 100 mg/kg, ig dosed for 3 consecutive days before LPS challenge and measured 6 hrs post LPS injection by ELISA method; assay type: functional, organism-based
Outline: (§2)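 Male Balb/c mice (20–25 g), 8 per group. Test compound at 100 mg/kg suspended in 2% gum acacia (10 ml/kg), given orally (intragastric) for 3 consecutive days. On day 3, LPS (10 mg/kg) given ip 1 h after the oral dose. Serum taken from retro-orbital blood 6 h after LPS; TNF-α and IL-6 measured by ELISA. Mean ± S.E.M.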

[3] = system: Mus musculus; experiment: Anti-inflammatory activity in Balb/c mouse assessed as reduction in LPS-induced serum TNFalpha production at 100 mg/kg, ig dosed for 3 consecutive days before LPS challenge and measured 6 hrs post LPS injection by ELISA method; assay type: functional, organism-based; outline: as §2
[4] = Anti-inflammatory activity using bovine serum albumin and egg albumin proteins incubated at 37 degC for 20 mins and then heated to 95 degC for 20 mins by UV-visible Spectrophotometry based protein denaturation method; assay type: functional; outline: as §1
[5] = system: U-937; experiment: Anti-inflammatory activity in human U937 cells assessed as inhibition of LPS-induced TNFalpha production at 10 uM pre-incubated for 1 hr before LPS stimulation for 24 hrs by ELISA method; assay type: functional
Outline: (§3)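 Human U937 cells grown in RPMI1640 with 10% FBS at 37 °C, 5% CO2. Differentiated with PMA 30 ng/ml for 24 h. Test compounds added for 1 h, then LPS 1 µg/ml for 24 h. TNF-α and IL-6 in supernatant measured by ELISA. Three independent experiments.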

[6] = Anti-inflammatory activity at 100 ug/ml using bovine serum albumin and egg albumin proteins incubated at 37 degC for 20 mins and then heated to 95 degC for 20 mins by UV-visible Spectrophotometry based protein denaturation method; assay type: functional; outline: as §1
[7] = system: U-937; experiment: Anti-inflammatory activity in human U937 cells assessed as inhibition of LPS-induced IL6 production at 10 uM pre-incubated for 1 hr before LPS stimulation for 24 hrs by ELISA method; assay type: functional; outline: as §3
[8] = system: U-937; experiment: Anti-inflammatory activity in human U937 cells assessed as inhibition of LPS-induced TNFalpha production pre-incubated for 1 hr before LPS stimulation for 24 hrs by ELISA method; assay type: functional, cell-based; outline: as §3
[9] = system: Salmonella typhi; experiment: Antimicrobial activity against Salmonella typhi at 1 mg/ml incubated for 20 to 30 mins followed by incubation for 24 hrs at 37 degC by agar plate method; assay type: functional, Salmonella enterica subsp. enterica serovar Typhi; settings: Salmonella enterica; read-out: DIZ
Outline: (§4)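 Agar well diffusion on nutrient agar. Plates swabbed with 60 µL inoculum, 8 mm wells loaded with 100 µL sample at 1.0 mg/mL, streptomycin standard and control in separate wells. Plates held 20–30 min at 4 °C for diffusion, then 24 h at 37 °C. Zone diameter read in mm; triplicate.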

[10] = system: U-937; experiment: Anti-inflammatory activity in human U937 cells assessed as inhibition of LPS-induced IL6 production pre-incubated for 1 hr before LPS stimulation for 24 hrs by ELISA method; assay type: functional, cell-based; outline: as §3
[11] = system: Micrococcus luteus; experiment: Antimicrobial activity against Micrococcus luteus at 1 mg/ml incubated for 20 to 30 mins followed by incubation for 24 hrs at 37 degC by agar plate method; assay type: functional; settings: read-out: DIZ
Outline: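 Agar well diffusion on nutrient agar. Plates swabbed with 60 µL inoculum; 8 mm wells loaded with 100 µL of compound at 1.0 mg/mL. Held 20–30 min at 4 °C for diffusion, then 24 h at 37 °C. Inhibition zone diameter read in mm. Triplicate.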

[12] = system: Salmonella typhi; experiment: Antimicrobial activity against Salmonella typhi incubated for 12 to 16 hrs followed by plating in nutrient agar by tube dilution method; assay type: functional, Salmonella enterica subsp. enterica serovar Typhi; settings: Salmonella enterica
Outline: (§5)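 After 12-16 h at 37 °C in tube dilution (500 to 1.9 µg/mL; 1 mL inoculum at OD 0.2), the culture from each tube was plated on nutrient agar. MBC is the concentration at which cells are completely killed.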

[13] = system: Micrococcus luteus; experiment: Antimicrobial activity against Micrococcus luteus incubated for 12 to 16 hrs by tube dilution method; assay type: functional
Outline: (§6)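 Tube dilution, serial from 500 to 1.9 µg/mL, plus drug-free control tube. Each tube inoculated with 1 mL culture at OD 0.2, incubated 37 °C for 12–16 h. MIC is the lowest concentration with no growth by turbidity. MBC is found by plating each tube on nutrient agar: the lowest concentration at which all cells are killed.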

[14] = system: Salmonella paratyphi; experiment: Antimicrobial activity against Salmonella paratyphi incubated for 12 to 16 hrs by tube dilution method; assay type: functional, Salmonella enterica subsp. enterica serovar Paratyphi A; settings: Salmonella enterica
Outline: (§7)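 Broth tube dilution, two-fold serial dilutions from 500 to 1.9 µg/mL plus a drug-free control tube. Each tube inoculated with 1 mL culture at OD 0.2 (~McFarland standard), 37 °C for 12-16 h. Turbidity compared with the control tube. MIC is the lowest concentration giving complete growth inhibition.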

[15] = system: Salmonella typhi; experiment: Antimicrobial activity against Salmonella typhi incubated for 12 to 16 hrs by tube dilution method; assay type: functional, Salmonella enterica subsp. enterica serovar Typhi; settings: Salmonella enterica; outline: as §7
[16] = system: Salmonella paratyphi; experiment: Antimicrobial activity against Salmonella paratyphi incubated for 12 to 16 hrs followed by plating in nutrient agar by tube dilution method; assay type: functional, Salmonella enterica subsp. enterica serovar Paratyphi A; settings: Salmonella enterica; outline: as §5
[17] = system: Micrococcus luteus; experiment: Antimicrobial activity against Micrococcus luteus incubated for 12 to 16 hrs followed by plating in nutrient agar by tube dilution method; assay type: functional; outline: as §6
[18] = system: Salmonella paratyphi; experiment: Antimicrobial activity against Salmonella paratyphi at 1 mg/ml incubated for 20 to 30 mins followed by incubation for 24 hrs at 37 degC by agar plate method; assay type: functional, Salmonella enterica subsp. enterica serovar Paratyphi A; settings: Salmonella enterica; read-out: DIZ; outline: as §4

| Compound | inhibition [1] | inhibition [2] | inhibition [3] | IC50 [4] | inhibition at 10 µM [5] | inhibition [6] | inhibition at 10 µM [7] | IC50 [8] | zone of inhibition at 1000 µg/mL [9] | IC50 [10] | zone of inhibition at 1000 µg/mL [11] | MBC [12] | MIC [13] | MIC [14] | MIC [15] | MBC [16] | MBC [17] | zone of inhibition at 1000 µg/mL [18] |
| --- | --- | --- | --- | --- | --- | --- | --- | --- | --- | --- | --- | --- | --- | --- | --- | --- | --- | --- |
| Cc1ccc(-n2cc(Cn3cc(CO)nn3)c(-c3ccccc3)n2)cc1C | 46.5% | inactive | Active | 64.44 µg/mL (≈ 179 µM) | 41.7% | 77.6% | 87% | 17.4 µM | 15.5 mm | 7.72 µM | – | – | – | – | – | – | – | – |
| COc1ccc(-c2nn(-c3ccccc3)cc2Cn2cc(CO)nn2)cc1 | 69% | – | – | 58 µg/mL (≈ 160 µM) | 40.9% | 86.2% | 46.7% | 17.2 µM | 16 mm | 9.5 µM | 26 mm | 125 µg/mL (≈ 346 µM) | 125 µg/mL (≈ 346 µM) | 62.5 µg/mL (≈ 173 µM) | 62.5 µg/mL (≈ 173 µM) | 62.5 µg/mL (≈ 173 µM) | 125 µg/mL (≈ 346 µM) | 19 mm |
| COc1ccc(-c2nn(-c3ccccc3)cc2CO)cc1 | 15.5% | – | – | 105.45 µg/mL (≈ 376 µM) | 22.9% | 47.4% | 68.5% | 35.5 µM | – | 8.24 µM | – | – | – | – | – | – | – | 11.5 mm |
| COc1ccc(C2CNC(=O)C2)cc1OC1CCCC1 (configuration not stated) [ROLIPRAM] | – | – | – | – | 59.1% | – | 53.5% | 1.12 µM | – | 1.17 µM | – | – | – | – | – | – | – | – |
| OCc1cn(-c2ccc(Cl)cc2)nc1-c1ccccc1 | 76.7% | – | – | 54.21 µg/mL (≈ 190 µM) | 2.61% | 92.2% | 21.6% | – | 21.5 mm | – | 26.5 mm | 125 µg/mL (≈ 439 µM) | 3.9 µg/mL (≈ 13.7 µM) | 31.2 µg/mL (≈ 110 µM) | 62.5 µg/mL (≈ 219 µM) | 62.5 µg/mL (≈ 219 µM) | 7.81 µg/mL (≈ 27.4 µM) | 18 mm |
| OCc1cn(Cc2cn(-c3ccccc3)nc2-c2ccccc2)nn1 | 10.3% | – | – | 128.89 µg/mL (≈ 389 µM) | 15.7% | 38.8% | 53% | 35.7 µM | – | 8.12 µM | – | – | – | – | – | – | – | 12.5 mm |
| Cc1ccc(-n2cc(Cn3cc(CO)nn3)c(-c3ccccc3)n2)cc1 | 66.4% | – | – | 59.79 µg/mL (≈ 173 µM) | 31.2% | 83.6% | 50.4% | 21.4 µM | 19 mm | 8.7 µM | – | – | – | – | – | – | – | 11.5 mm |
| OCc1cn(Cc2cn(-c3ccccc3)nc2-c2ccc(Cl)cc2)nn1 | 49.1% | – | – | 68.24 µg/mL (≈ 187 µM) | 19.2% | 73.3% | 76.9% | 30.9 µM | – | 6.23 µM | – | – | – | – | – | – | – | 15 mm |
